# Source: ChEMBL document CHEMBL1146231, “Novel semisynthetic derivative of antibiotic Eremomycin active against drug-resistant gram-positive pathogens including Bacillus anthracis” (J Med Chem, 2007)
# Tests used:
# [1] = tested on: Staphylococcus epidermidis; test: Antimicrobial activity against Staphylococcus epidermidis 533 isolate; type: functional
# Summary of the method: (§1)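 MICs were run by broth microdilution as recommended by NCCLS, in cation-adjusted Mueller-Hinton broth. Compound was serially diluted 2-fold, over a final range of 64 to 0.03 µg/mL after inoculation.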
# Enterococcus faecium [2] = test: Antimicrobial activity against vancomycin-susceptible Enterococcus faecium 568 isolate; type: functional; summary of the method: as §1
# Staphylococcus aureus [3] = test: Antimicrobial activity against glycopeptide intermediate resistant Staphylococcus aureus 3793 isolate; type: functional; summary of the method: as §1
# Enterococcus faecium [4] = test: Antimicrobial activity against vancomycin-resistant Enterococcus faecium 569 isolate; type: functional; summary of the method: as §1
# Enterococcus faecalis [5] = test: Antimicrobial activity against vancomycin-susceptible Enterococcus faecalis 559 isolate; type: functional; summary of the method: as §1
# [6] = tested on: Staphylococcus haemolyticus; test: Antimicrobial activity against Staphylococcus haemolyticus 602 isolate; type: functional; summary of the method: as §1
# Staphylococcus aureus [7] = test: Antimicrobial activity against glycopeptide intermediate resistant Staphylococcus aureus 3798 isolate; type: functional; summary of the method: as §1
# Enterococcus faecalis [8] = test: Antimicrobial activity against vancomycin-resistant Enterococcus faecalis 560 isolate; type: functional; summary of the method: as §1
# [9] = Bioavailability in BALB/c mouse at 25 mg/kg, ip; type: ADME, organism-based; conditions: in vivo
# Summary of the method: (§2)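 Female BALB/c mice received the test compound by the iv, sc, ip or po route. Plasma exposure gave Cmax, bioavailability from the sc, ip and po routes, iv half-life, clearance and Vss. Clinical observations and mortality were also recorded.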
# [10] = Bioavailability in BALB/c mouse at 70 mg/kg, po; type: ADME, organism-based; conditions: in vivo; summary of the method: as §2
# [11] = Cmax in BALB/c mouse at 25 mg/kg, iv; type: ADME, organism-based; set-up: dose 25 mg/kg, route intravenous; conditions: in vivo; summary of the method: as §2
# [12] = Clearance in BALB/c mouse at 25 mg/kg, iv; type: ADME, organism-based; set-up: dose 25 mg/kg, route intravenous; conditions: in vivo; summary of the method: as §2
# [13] = Bioavailability in BALB/c mouse at 25 mg/kg, sc; type: ADME, organism-based; conditions: in vivo; summary of the method: as §2
# [14] = Cmax in BALB/c mouse at 25 mg/kg, ip; type: ADME, organism-based; set-up: dose 25 mg/kg, route intraperitoneal; conditions: in vivo; summary of the method: as §2
# [15] = Volume of distribution in BALB/c mouse at 25 mg/kg, iv; type: ADME, organism-based; set-up: dose 25 mg/kg, route intravenous; conditions: in vivo, read-out: Vss; summary of the method: as §2
# [16] = Cmax in BALB/c mouse at 25 mg/kg, sc; type: ADME, organism-based; set-up: dose 25 mg/kg, route subcutaneous; conditions: in vivo; summary of the method: as §2
# [17] = Half life in BALB/c mouse at 25 mg/kg, iv; type: ADME, organism-based; set-up: dose 25 mg/kg, route intravenous; conditions: in vivo; summary of the method: as §2
# Staphylococcus aureus [18] = test: Antimicrobial activity against methicillin-resistant Staphylococcus aureus Stau_b11386 isolate; type: functional; summary of the method: as §1
# Bacillus anthracis [19] = test: Antimicrobial activity against Bacillus anthracis HH105-5R isolate; type: functional
# Staphylococcus aureus [20] = test: Antimicrobial activity against methicillin-resistant Staphylococcus aureus Stau_Mu50-HIP5406 isolate; type: functional; summary of the method: as §1
# Enterococcus faecalis [21] = test: Antimicrobial activity against vancomycin-resistant Enterococcus faecalis Enfa_t29862 isolate; type: functional; summary of the method: as §1
# Staphylococcus aureus [22] = test: Antimicrobial activity against methicillin-resistant Staphylococcus Stau_33591 isolate; type: functional; summary of the method: as §1
# Mus musculus [23] = test: Survival of pulmonary anthrax BALB/c mouse model infected with Bacillus anthracis Ames at 100 mg/kg, sc after 6 days; type: functional; conditions: 144 h, route subcutaneous
# Mus musculus [24] = organism: Mus musculus; test: Effect on survival of BALB/c mouse infected with Staphylococcus aureus PGO#172; type: functional
# Summary of the method: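 Mice received a lethal dose of S. aureus PGO#172 (ATCC#29213) by intraperitoneal injection. They were treated with an iv bolus at 1, 5, 10, 25 or 50 mg/kg, in groups of five. Mortality was the endpoint, and ED50 was derived from the dose-response.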
# Bacillus anthracis [25] = test: Antimicrobial activity against Bacillus anthracis HHT105-5R isolate; type: functional
# Mus musculus [26] = test: Survival of pulmonary anthrax BALB/c mouse model infected with Bacillus anthracis Ames at 30 mg/kg, sc after 6 days; type: functional; conditions: 144 h, route subcutaneous
# Mus musculus [27] = test: Survival of BALB/c mouse pulmonary challenged with Bacillus anthracis at 1 mg/kg; type: functional
# Mus musculus [28] = test: Survival of pulmonary anthrax BALB/c mouse model infected with Bacillus anthracis Ames at 10 mg/kg, sc after 6 days; type: functional; conditions: 144 h, route subcutaneous
# Bacillus anthracis [29] = test: Antimicrobial activity against Bacillus anthracis HH113-6R isolate; type: functional
# Bacillus anthracis [30] = test: Antimicrobial activity against Bacillus anthracis HH105-5 isolate; type: functional
# Bacillus anthracis [31] = test: Antimicrobial activity against Bacillus anthracis HH105-6 isolate; type: functional
# Staphylococcus aureus [32] = test: Antimicrobial activity against methicillin-resistant Staphylococcus aureus Stau_HIP5827 isolate; type: functional; summary of the method: as §1
# Mus musculus [33] = test: Survival of BALB/c mouse pulmonary challenged with Bacillus anthracis at 0.3 mg/kg; type: functional
# Streptococcus pyogenes = test: Antimicrobial activity against Streptococcus pyogenes Stpy_8668 isolate; type: functional
# Enterococcus faecalis [34] = test: Antimicrobial activity against vancomycin-resistant Enterococcus faecalis Enfa_vre-2 isolate; type: functional; summary of the method: as §1
# Escherichia coli = test: Antimicrobial activity against Escherichia coli Esco_25922 isolate; type: functional
# Bacillus anthracis [35] = test: Antimicrobial activity against Bacillus anthracis Ames; type: functional
# Mus musculus [36] = test: Survival of BALB/c mouse pulmonary challenged with Bacillus anthracis at 10 mg/kg; type: functional
# Enterococcus faecalis [37] = test: Antimicrobial activity against vancomycin-susceptible Enterococcus faecalis Enfa_29212 isolate; type: functional; summary of the method: as §1
# Mus musculus [38] = test: Survival of pulmonary anthrax BALB/c mouse model infected with Bacillus anthracis Ames at 30 mg/kg, sc twice daily for 6 days; type: functional; conditions: 144 h, route subcutaneous
# Mus musculus [39] = test: Survival of BALB/c mouse pulmonary challenged with Bacillus anthracis at 3 mg/kg; type: functional
# Staphylococcus aureus [40] = test: Antimicrobial activity against methicillin-resistant Staphylococcus aureus Stau_29213 isolate; type: functional; summary of the method: as §1
smiles,measurement,setting,value
CN[C@H](CC(C)C)C(=O)N[C@H]1C(=O)N[C@@H](CC(N)=O)C(=O)N[C@H]2C(=O)N[C@H]3C(=O)N[C@H](C(=O)N[C@H](C(=O)NCC4C5CC6CC(C5)CC4C6)c4cc(O)cc(O)c4-c4cc3ccc4O)[C@H](O[C@@H]3C[C@@](C)(N)[C@H](O)[C@@H](C)O3)c3ccc(cc3)Oc3cc2cc(c3O[C@H]2O[C@@H](CO)[C@H](O)[C@@H](O)[C@@H]2O[C@H]2C[C@](C)(N)[C@@H](O)[C@H](C)O2)Oc2ccc(cc2Cl)[C@H]1O (stereo partly specified),MIC,[1],0.5 µg/mL
same,MIC,Enterococcus faecium [2],0.5 µg/mL
same,MIC,Staphylococcus aureus [3],1 µg/mL
same,MIC,Enterococcus faecium [4],16 µg/mL
same,MIC,Enterococcus faecalis [5],1 µg/mL
same,MIC,[6],0.5 µg/mL
same,MIC,Staphylococcus aureus [7],2 µg/mL
same,MIC,Enterococcus faecalis [8],16 µg/mL
CN[C@H](CC(C)C)C(=O)N[C@H]1C(=O)N[C@@H](CC(N)=O)C(=O)N[C@H]2C(=O)N[C@H]3C(=O)N[C@H](C(=O)N[C@H](C(=O)NC45CC6CC(CC(C6)C4)C5)c4cc(O)cc(O)c4-c4cc3ccc4O)[C@H](O[C@@H]3C[C@@](C)(N)[C@H](O)[C@@H](C)O3)c3ccc(cc3)Oc3cc2cc(c3O[C@H]2O[C@@H](CO)[C@H](O)[C@@H](O)[C@@H]2O[C@H]2C[C@](C)(N)[C@@H](O)[C@H](C)O2)Oc2ccc(cc2Cl)[C@H]1O [listing 1 of 2 here],bioavailability,[9],95%
same,bioavailability,[10],0%
same,Cmax,[11],11500 ng/mL
same,clearance,[12],8.93 mL/min/kg
same,bioavailability,[13],78%
same,Cmax,[14],9700 ng/mL
same,Vd,[15],2.18 L/kg
same,Cmax,[16],7200 ng/mL
same,half-life,[17],2.8 h
CN[C@H](CC(C)C)C(=O)N[C@H]1C(=O)N[C@@H](CC(N)=O)C(=O)N[C@H]2C(=O)N[C@H]3C(=O)N[C@H](C(=O)N[C@H](C(=O)NC45CC6CC(CC(C6)C4)C5)c4cc(O)cc(O)c4-c4cc3ccc4O)[C@H](O[C@@H]3C[C@@](C)(N)[C@H](O)[C@@H](C)O3)c3ccc(cc3)Oc3cc2cc(c3O[C@H]2O[C@@H](CO)[C@H](O)[C@@H](O)[C@@H]2O[C@H]2C[C@](C)(N)[C@@H](O)[C@H](C)O2)Oc2ccc(cc2Cl)[C@H]1O [listing 2 of 2 here],MIC,Staphylococcus aureus [18],0.78 µg/mL
same,MIC,Bacillus anthracis [19],0.25 µg/mL
same,MIC,[1],0.25 µg/mL
same,MIC,Staphylococcus aureus [20],0.4 µg/mL
same,MIC,Enterococcus faecalis [21],6.25 µg/mL
same,MIC,Staphylococcus aureus [22],0.78 µg/mL
same,MIC,Enterococcus faecium [2],0.5 µg/mL
same,survival at 100 mg/kg,Mus musculus [23],100%
same,ED50,Mus musculus [24],20.4 mg/kg
same,MIC,Staphylococcus aureus [3],1 µg/mL
same,MIC,Bacillus anthracis [25],0.25 µg/mL
same,survival at 30 mg/kg,Mus musculus [26],88%
same,MIC,Enterococcus faecium [4],4 µg/mL
same,survival at 1 mg/kg,Mus musculus [27],50%
same,survival at 10 mg/kg,Mus musculus [28],88%
same,MIC,Enterococcus faecalis [5],0.5 µg/mL
same,MIC,Bacillus anthracis [29],0.5 µg/mL
same,MIC,[6],0.25 µg/mL
same,MIC,Bacillus anthracis [30],0.5 µg/mL
same,MIC,Bacillus anthracis [31],0.5 µg/mL
same,MIC,Staphylococcus aureus [32],1.56 µg/mL
same,survival at 0.3 mg/kg,Mus musculus [33],12.5%
same,MIC,Staphylococcus aureus [7],2 µg/mL
same,MIC,Streptococcus pyogenes,0.2 µg/mL
same,MIC,Enterococcus faecalis [34],12.5 µg/mL
same,MIC,Escherichia coli,> 50 µg/mL
same,MIC,Enterococcus faecalis [8],8 µg/mL
same,MIC,Bacillus anthracis [35],0.5 µg/mL
same,survival at 10 mg/kg,Mus musculus [36],85.7%
same,MIC,Enterococcus faecalis [37],0.4 µg/mL
same,survival at 30 mg/kg,Mus musculus [38],86%
same,survival at 3 mg/kg,Mus musculus [39],62.5%
same,MIC,Staphylococcus aureus [40],0.78 µg/mL
CN[C@H](CC(C)C)C(=O)N[C@H]1C(=O)N[C@@H](CC(N)=O)C(=O)N[C@H]2C(=O)N[C@H]3C(=O)N[C@H](C(=O)N[C@H](C(=O)NC4C5CC6CC(C5)CC4C6)c4cc(O)cc(O)c4-c4cc3ccc4O)[C@H](O[C@@H]3C[C@@](C)(N)[C@H](O)[C@@H](C)O3)c3ccc(cc3)Oc3cc2cc(c3O[C@H]2O[C@@H](CO)[C@H](O)[C@@H](O)[C@@H]2O[C@H]2C[C@](C)(N)[C@@H](O)[C@H](C)O2)Oc2ccc(cc2Cl)[C@H]1O (stereo partly specified),MIC,[1],0.5 µg/mL
same,MIC,Enterococcus faecium [2],1 µg/mL
same,MIC,Staphylococcus aureus [3],2 µg/mL
same,MIC,Enterococcus faecium [4],16 µg/mL
same,MIC,Enterococcus faecalis [5],1 µg/mL
same,MIC,[6],1 µg/mL
same,MIC,Staphylococcus aureus [7],2 µg/mL
same,MIC,Enterococcus faecalis [8],16 µg/mL
CN[C@H](CC(C)C)C(=O)N[C@H]1C(=O)N[C@@H](CC(N)=O)C(=O)N[C@H]2C(=O)N[C@H]3C(=O)N[C@H](C(=O)N[C@H](C(=O)NC4C5CC6CC(C5)CC4C6)c4cc(O)cc(O)c4-c4cc3ccc4O)[C@H](O)c3ccc(c(Cl)c3)Oc3cc2cc(c3O[C@H]2O[C@@H](CO)[C@H](O)[C@@H](O)[C@@H]2O[C@H]2C[C@@](C)(N)C(O)[C@@H](C)O2)Oc2ccc(cc2Cl)[C@H]1O (stereo partly specified),MIC,[1],1 µg/mL
same,MIC,Enterococcus faecium [2],0.5 µg/mL
same,MIC,Staphylococcus aureus [3],4 µg/mL
same,MIC,Enterococcus faecium [4],64 µg/mL
same,MIC,Enterococcus faecalis [5],0.5 µg/mL
same,MIC,[6],1 µg/mL
same,MIC,Staphylococcus aureus [7],4 µg/mL
same,MIC,Enterococcus faecalis [8],64 µg/mL
